Here are results for 9 compounds from ChEMBL document CHEMBL1800033, “Refining the eosinophil cationic protein antibacterial pharmacophore by rational structure minimization” (J Med Chem, 2011).

Data set [1] deals with Acinetobacter baumannii. Put plainly: Bactericidal activity against Acinetobacter baumannii ATCC 15308 after over night incubation. It counts as functional. The note with it: read-out: MIC100. In outline: (§1)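 Overnight LB cultures (37 °C) diluted to about 5 × 10^5 CFU/mL; peptides in 10 mM sodium phosphate pH 7.5, serially diluted 10 to 0.2 μM, incubated with bacteria 4 h, then plated and grown overnight at 37 °C; MIC from two independent experiments, triplicate per concentration.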

Data set [2] has as its system Micrococcus luteus. Nature of the data set: Bactericidal activity against Micrococcus luteus ATCC 7468 after over night incubation. It counts as functional. Conditions: read-out: MIC100. In a few lines:
as §1

Data set [3] deals with Pseudomonas sp. Nature of the data set: Bactericidal activity against Pseudomonas sp. ATCC 15915 after over night incubation. In kind it is functional. The note with it: read-out: MIC100. In a few lines: as §1
In data set [4] the test system is Enterococcus faecium. Nature of the data set: Bactericidal activity against Enterococcus faecium ATCC 19434 after over night incubation. It counts as functional. The note with it: read-out: MIC100. In a few lines: as §1
Data set [5] can be described thus: Toxicity in human RBC assessed as hemolytic activity after 4 hrs. In kind it is cell-based, Erythrocyte. The note with it: human red blood cells (RBC). In outline: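 Fresh human RBCs washed thrice in PBS (35 mM phosphate, 0.15 M NaCl, pH 7.4), 2 × 10^7 cells/mL, incubated with peptide 4 h at 37 °C; supernatant A570 read, 100% lysis set by 10 s sonication; HC50 from sigmoidal fit.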

Data set [6] deals with Escherichia coli. Nature of the data set: Bactericidal activity against Escherichia coli BL2 after over night incubation. Conditions: read-out: MIC100. It counts as functional. In outline:
as §1

The subject of data set [7] is Staphylococcus aureus. Put plainly: Bactericidal activity against Staphylococcus aureus ATCC 502A after over night incubation. Conditions: read-out: MIC100. It counts as functional. In outline:
as §1

Data set [8] relates to Lipopolysaccharide (LPS). Nature of the data set: Displacement of BODIPY TR cadaverine from Escherichia coli serotype 0111:B4 lipopolysaccharide by fluorescent displacement assay. In outline: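 Bodipy TR cadaverine displacement: protein or peptide aliquots added to a stirred mix of LPS (10 μg/mL) and probe (10 μM) in 5 mM Hepes pH 7.5; fluorescence followed, effective displacement value (ED50) calculated.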

Data set [9] can be described thus: Induction of membrane damage in DOPC/DOPG large unilamellar vesicles model at <10 uM after 1 hr by leakage fluorescence assay. It counts as physicochemical.
Data set [10] is described as follows: Induction of membrane damage in DOPC/DOPG large unilamellar vesicles model after 1 hr by leakage fluorescence assay. In kind it is physicochemical. Conditions: read-out: ED50 (the source's name).
Data set [11] concerns Escherichia coli. Nature of the data set: Antibacterial activity against Escherichia coli assessed as concentration required to cause minimum agglutination behavior after overnight incubation. It counts as functional. In outline: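 E. coli grown at 37 °C to mid-exponential phase (OD600 0.6), pelleted, resuspended in Tris-HCl, 0.15 M NaCl, pH 7.5 to A600 of 10; suspension incubated with peptide at 0.1–10 μM, 25 °C overnight; agglutination scored by visual inspection, reported as minimal agglutinating concentration.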

For data set [12], the system named is Lipopolysaccharide (LPS). Nature of the data set: Displacement of BODIPY TR cadaverine from Escherichia coli serotype 0111:B4 lipopolysaccharide at <10 uM by fluorescent displacement assay.

Values after ≈ are worked out from the molar mass of the structure shown. Active and inactive are the calls of the source. No cut-off for these calls is given here. Where a SMILES comes first, the peptide text is derived from it. [ ]: non-standard residue; d: D form. Ahx = NCCCCCC(=O)O

For `CC[C@H](C)[C@H](NC(=O)CNC(=O)[C@@H](NC(=O)[C@H](CCCCN)NC(=O)[C@H](CCCCN)NC(=O)[C@H](Cc1ccccc1)NC(=O)[C@H](CC(C)C)NC(=O)[C@H](CCCCN)NC(=O)[C@H](Cc1c[nH]c2ccccc12)NC(=O)[C@@H](N)CCCCN)[C@@H](C)CC)C(=O)NCC(=O)N[C@@H](C)C(=O)N[C@H](C(=O)N[C@@H](CC(C)C)C(=O)N[C@@H](CCCCN)C(=O)N[C@H](C(=O)N[C@@H](CC(C)C)C(=O)N[C@H](C(=O)N[C@H](C(=O)NCC(=O)N[C@@H](CC(C)C)C(=O)N1CCC[C@H]1C(=O)N[C@@H](C)C(=O)N[C@@H](CC(C)C)C(=O)N[C@H](C(=O)N[C@@H](CO)C(=O)O)[C@@H](C)CC)[C@@H](C)O)[C@@H](C)O)C(C)C)C(C)C`, the MIC in data set [1] was determined as 0.88 µM (≈ 2.46 µg/mL); in data set [2] it was 1.5 µM (≈ 4.19 µg/mL); in data set [3] it was 0.6 µM (≈ 1.68 µg/mL); in data set [4], 1.5 µM (≈ 4.19 µg/mL); in data set [6], 1.1 µM (≈ 3.08 µg/mL); in data set [7], 0.4 µM (≈ 1.12 µg/mL). Besides, in [5], the HC50 (usually the concentration that lyses half of the red blood cells) at 4 h was 7.8 µM.
Regarding `CC[C@H](C)[C@H](NC(=O)[C@H](C)NC(=O)[C@H](CCCNC(=N)N)NC(=O)[C@H](CCSC)NC(=O)[C@H](C)NC(=O)[C@@H](NC(=O)[C@@H](NC(=O)[C@H](CO)NC(=O)CCCCCNC(=O)[C@H](Cc1cnc[nH]1)NC(=O)[C@H](CCC(N)=O)NC(=O)[C@@H](NC(=O)[C@H](C)NC(=O)[C@H](Cc1ccccc1)NC(=O)[C@H](Cc1c[nH]c2ccccc12)NC(=O)[C@H](CCC(N)=O)NC(=O)[C@H](C)N)[C@@H](C)CC)[C@@H](C)O)[C@@H](C)CC)C(=O)N[C@@H](CC(N)=O)C(=O)O` (H-AQWFAIQH[Ahx]STIAMRAIN-OH), the MIC in [1], in [2], in data set [3], in data set [4], in [6] and in [7] was over 10 µM throughout. This compound registered an ED50 in data set [8] of 5130 nM. In addition, the Activity result in data set [9] is “Not Active”. The HC50 at 4 h in data set [5] amounted to 15.2 µM.
For the compound `CC[C@H](C)[C@H](NC(=O)[C@H](C)NC(=O)[C@H](Cc1ccccc1)NC(=O)[C@H](Cc1c[nH]c2ccccc12)NC(=O)[C@H](CCC(N)=O)NC(=O)[C@H](C)N)C(=O)N[C@@H](CCC(N)=O)C(=O)N[C@@H](Cc1cnc[nH]1)C(=O)NCCCCCC(=O)N[C@@H](CO)C(=O)N[C@H](C(=O)N[C@H](C(=O)N[C@@H](C)C(=O)N[C@@H](CCSC)C(=O)N[C@@H](CCCNC(=N)N)C(=O)N[C@@H](C)C(=O)N[C@H](C(=O)N[C@@H](CC(N)=O)C(=O)N[C@@H](CC(N)=O)C(=O)N[C@@H](Cc1ccc(O)cc1)C(=O)N[C@@H](CCCNC(=N)N)C(=O)N[C@@H](Cc1c[nH]c2ccccc12)C(=O)N[C@@H](CCCNC(=N)N)C(=O)O)[C@@H](C)CC)[C@@H](C)CC)[C@@H](C)O` (H-AQWFAIQH[Ahx]STIAMRAINNYRWR-OH), the EC50 in [10] amounted to 1630 nM. Besides, the MIC in [1] is 7 µM (≈ 19.9 µg/mL); in data set [2], over 10 µM; in data set [3], 3.5 µM (≈ 9.97 µg/mL); in data set [4], over 10 µM; in [6], 1.5 µM (≈ 4.27 µg/mL); in data set [7] it was 1.1 µM (≈ 3.13 µg/mL). For the same compound, the ED50 in data set [8] was found to be 1950 nM. Further, the HC50 at 4 h in data set [5] is 14.4 µM.
For `CC[C@H](C)[C@H](NC(=O)[C@H](C)NC(=O)[C@H](CCCNC(=N)N)NC(=O)[C@H](CCSC)NC(=O)[C@H](C)NC(=O)[C@@H](NC(=O)[C@@H](NC(=O)[C@H](CO)NC(=O)CCCCCNC(=O)[C@H](CO)NC(=O)[C@@H](NC(=O)[C@H](Cc1cnc[nH]1)NC(=O)[C@H](CCC(N)=O)NC(=O)[C@@H](NC(=O)[C@H](C)NC(=O)[C@H](Cc1ccccc1)NC(=O)[C@H](Cc1c[nH]c2ccccc12)NC(=O)[C@H](CCC(N)=O)NC(=O)[C@H](C)NC(=O)[C@H](CCCNC(=N)N)NC(=O)[C@@H](N)[C@@H](C)O)[C@@H](C)CC)[C@@H](C)CC)[C@@H](C)O)[C@@H](C)CC)C(=O)N[C@@H](CC(N)=O)C(=O)N[C@@H](CC(N)=O)C(=O)N[C@@H](Cc1ccc(O)cc1)C(=O)N[C@@H](CCCNC(=N)N)C(=O)N[C@@H](Cc1c[nH]c2ccccc12)C(=O)N[C@@H](CCCNC(=N)N)C(=O)O` (H-TRAQWFAIQHIS[Ahx]STIAMRAINNYRWR-OH), in [10], the EC50 came out at 820 nM. Further, the MIC in data set [1] is 0.88 µM (≈ 2.91 µg/mL); in [2], 1.5 µM (≈ 4.96 µg/mL); in data set [3] it was 1.5 µM (≈ 4.96 µg/mL); in [4], 1.5 µM (≈ 4.96 µg/mL); in data set [6], 0.6 µM (≈ 1.98 µg/mL); in data set [7], 0.87 µM (≈ 2.88 µg/mL). This compound also gave an ED50 in data set [8] of 1600 nM. For the same compound, the Activity in data set [11] is under 1 µM. Besides, the HC50 at 4 h in data set [5] amounted to 7.3 µM.
Turning to H-AQWFAIQHISLNPPRSTIAMRAINNYRWR-OH, the EC50 in data set [10] turned out to be 740 nM. Moreover, the MIC in data set [1] came to 1.5 µM; in [2], 3.5 µM; in [3], 3.5 µM; in data set [4], 1.5 µM; in data set [6] it was 1.5 µM; in data set [7], 0.7 µM. For the same compound, in data set [8], the ED50 turned out to be 2430 nM. In data set [11], the Activity was under 1 µM. For the same compound, the HC50 at 4 h in data set [5] amounted to 10.3 µM.
“H-AQWFAIQHISLNPPRSTIAMRAINNYRWRSKNQNTFLR-OH”: in [10], the EC50 was 400 nM. Also, the MIC in data set [1] was 0.88 µM; in data set [2] it was 1.5 µM; in [3] it was 1.5 µM; in [4], 1.5 µM; in data set [6], 0.45 µM; in [7], 0.7 µM. Besides, in data set [8], the ED50 turned out to be 1580 nM. Further, the Activity in data set [11] was under 1 µM. For the same compound, the HC50 at 4 h in data set [5] was 10.5 µM.
Consider H-ISLNPPRSTIAMRAINNYRWRSKNQNTFLR-OH, for which the EC50 in data set [10] came to 760 nM. Moreover, the MIC is 3.5 µM in data set [1]; 3.5 µM in data set [2]; 1.5 µM in data set [3]; 3.5 µM in [4]; 1.5 µM in data set [6]; 1.5 µM in data set [7]. In data set [8], this compound yielded an ED50 of 6130 nM. Also, in data set [5], the HC50 at 4 h worked out at 10.5 µM.
Regarding H-RPPQFTRAQWFAIQHISLN-OH, the MIC in data set [1], in data set [2], in data set [3], in data set [4], in [6] and in data set [7] was over 10 µM in each case. For the same compound, the Activity entry in [9] is “Not Active”. Moreover, in [5], the HC50 at 4 h stood at 11.2 µM. In addition, the outcome in data set [12] was inactive.
Consider H-TIAMRAINNYRWRSKNQNTFLR-OH, for which the EC50 in data set [10] was determined as 1250 nM. The MIC in data set [1] was 1.1 µM; in data set [2], 7 µM; in data set [3] it was 7 µM; in data set [4], 7 µM; in data set [6] it was 7 µM; in data set [7] it was 1.5 µM. This compound also came in with an ED50 in data set [8] of 1520 nM. In addition, the HC50 at 4 h in [5] was found to be 18.7 µM.
